Measurements taken from ChEMBL document CHEMBL1143007, “Synthesis and evaluation of 4/5-hydroxy-2,3-diaryl(substituted)-cyclopent-2-en-1-ones as cis-restricted analogues of combretastatin A-4 as novel anticancer agents” (J Med Chem, 2007).
Values after ≈ are worked out from the molar mass of the structure shown. Active and inactive are the calls of the source. The calls are words filed in the database; no cut-off is given here.

Assays:
HT-29 = test: Cytotoxicity against human HT29 cells after 72 hrs by MTT assay; type: cell-based
In short: (§1)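 MTT assay. Cells seeded at 5000-10 000 per well and incubated at 37 °C in CO₂ with compound at 1-100 µg/mL in triplicate wells for 72 h, then MTT added. Absorbance read at 540 nm; % cytotoxicity = 100 × (1 − treated/control). IC50 obtained by nonlinear regression; NA means IC50 above 100 µg/mL.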

ECV-304 [1] = test: Apoptosis in loosely adherent human ECV304 cells assessed as DNA fragmentation; type: functional, cell-based
In short: (§2)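 ECV304 plated at 2 × 10⁶ cells per 90 mm dish in DMEM with 10% FCS, allowed 5-6 h to reattach, then exposed to 10 nM-1 µM for 24 h in fresh medium; 100 nM positive control. Strongly and loosely adherent cells harvested separately and lysed (1 mM Tris-Cl, 20 mM EDTA pH 8, 1% NP-40).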

ECV-304 [2] = test: Apoptosis in strongly adherent human ECV304 cells at 10 nM assessed as DNA fragmentation; type: functional, cell-based; in short: as §2
ECV-304 [3] = test: Apoptosis in strongly adherent human ECV304 cells at 100 nM assessed as DNA fragmentation; type: functional, cell-based; in short: as §2
[4] = Aqueous solubility in phosphate buffer at pH 7.4
ECV-304 [5] = test: Enhanced mitotic arrest in human ECV304 cells assessed as accumulation at G2/M phase at 1 uM after 24 hrs relative to control; type: functional
In short: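 ECV304 at 1.5 × 10⁶ cells per 90 mm dish in DMEM with 10% FCS overnight, then 1 µM for 24 h in fresh medium. Cells trypsinised, fixed in ice-cold 70% ethanol, treated with trypsin inhibitor and RNase, and stained with propidium iodide in the dark at 4-10 °C for 1 h. Flow cytometry with low gate at 10% of the G1 peak; G1 and G2/M fractions against untreated control.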

KB = test: Cytotoxicity against human KB cells after 72 hrs by MTT assay; type: cell-based; in short: as §1
[6] = Antitumor activity in primary tumor colon xenografted Balb/C athymic nude mouse assessed as decreased tumor volume at 20 mg/kg, iv on day 22 relative to control; type: functional, Homo sapiens; parameters: scale not given: the % may be the effect or the level left
In short: (§3)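 PTC colon tumour cells (15 × 10⁶ cells/100 µL) inoculated subcutaneously in Balb/c athymic nude mice aged 6-8 weeks, about 20 g; 3 animals per group. Dosing began at about 500 mm³: 20 mg/kg i.v. once daily for 14 days, cosolvent formulation diluted in 5% dextrose; controls received vehicle. Caliper volume W×W×L×0.4 every fourth day; regression = (1 − treated/control volume) × 100; Dunnett comparison, p < 0.05.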

MIA PaCa-2 = test: Cytotoxicity against human MiaPaCa2 cells after 72 hrs by MTT assay; type: cell-based; in short: as §1
Mus musculus = test: Volume of distribution in iv dosed Swiss Albino mouse plasma; type: ADME, organism-based; settings: in vivo
In short: (§4)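 Swiss albino mice (6-8 weeks, ~25 g) dosed intravenously with compound in a cosolvent formulation diluted in 5% dextrose. Blood drawn by orbital bleed under mild ether at 3, 10, 30 min, 1, 2, 4, 6, 8 and 24 h into EDTA, with no more than five bleeds per mouse. Plasma was solvent-extracted and measured by C18 HPLC against an internal standard and a standard curve. Results are mean ± SD, n = 3.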

[7] = Mean residence time in iv dosed Swiss Albino mouse plasma; type: ADME, organism-based; in short: as §4
[8] = Cytotoxicity against human PA1 cells after 72 hrs by MTT assay; type: cell-based, PA-1; in short: as §1
[9] = AUC in iv dosed Swiss Albino mouse plasma; type: ADME, organism-based; in short: as §4
DU-145 = test: Cytotoxicity against human DU145 cells after 72 hrs by MTT assay; type: cell-based; in short: as §1
HEK293 = test: Cytotoxicity against human HEK293 cells after 72 hrs by MTT assay; type: cell-based; in short: as §1
Homo sapiens = test: Antitumor activity in primary tumor colon xenografted Balb/C athymic nude mouse assessed as decreased tumor volume at 20 mg/kg, iv on day 19; type: functional, organism-based; parameters: dose 20 mg/kg; in short: as §3
[10] = Clearance in iv dosed Swiss Albino mouse plasma; type: ADME, organism-based; in short: as §4
ECV-304 [11] = test: Apoptosis in strongly adherent human ECV304 cells at 1000 nM assessed as DNA fragmentation; type: functional, cell-based; in short: as §2
L132 = test: Cytotoxicity against human L132 cells after 72 hrs by MTT assay; type: cell-based; in short: as §1
[12] = Cytotoxicity against human ECV304 cells after 72 hrs by MTT assay; type: cell-based, ECV-304; in short: as §1
[13] = Cytotoxicity against human primary tumor colon cells; type: cell-based
[14] = Cmax in iv dosed Swiss Albino mouse plasma; type: ADME, organism-based; parameters: route intravenous; in short: as §4
[15] = Half life in iv dosed Swiss Albino mouse plasma; type: ADME, organism-based; in short: as §4
[16] = Inhibition of tubulin polymerization in bovine brain; parameters: species or system Bos taurus
In short: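 Compounds were added from DMSO stocks, with final DMSO below 0.4%. A340 was read every 60 s, and the area under the curve was taken as polymer amount, with the control set to 100%. IC50 is the concentration giving 50% inhibition.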

[17] = Cytotoxicity against human Hep2 cells after 72 hrs by MTT assay; type: cell-based, HEp-2; in short: as §1
[18] = Homo sapiens, HT-29, 72 h, read-out: IC50
[19] = Homo sapiens, KB, 72 h, read-out: IC50
[20] = Homo sapiens, MIA PaCa-2, 72 h, read-out: IC50
[21] = Homo sapiens, PA-1, 72 h, read-out: IC50
[22] = Homo sapiens, DU-145, 72 h, read-out: IC50
[23] = Homo sapiens, HEK293, 72 h, read-out: IC50
[24] = Homo sapiens, L132, 72 h, read-out: IC50
[25] = Homo sapiens, ECV-304, 72 h, read-out: IC50
[26] = Homo sapiens, HEp-2, 72 h, read-out: IC50

| SMILES | IC50 (HT-29; [18]) | IC50 (KB; [19]) | IC50 (MIA PaCa-2; [20]) | IC50 [8, 21] | IC50 (DU-145; [22]) | IC50 (HEK293; [23]) | IC50 (L132; [24]) | IC50 [12, 25] | IC50 [17, 26] | also measured |
| --- | --- | --- | --- | --- | --- | --- | --- | --- | --- | --- |
| COc1ccc(C2=C(c3cc(OC)c(OC)c(OC)c3)/C(=N\O)C(O)C2)cc1 (configuration not stated) | < 1 mg/L | < 1 mg/L | < 1 mg/L | < 1 mg/L | > 100 mg/L | 4.2 mg/L (≈ 10.9 µM) | < 1 mg/L | < 1 mg/L | < 1 mg/L | Activity (ECV-304 [1]): Dose-dependent effect; Activity (ECV-304 [2]): inactive; Activity (ECV-304 [3]): inactive; solubility [4]: 360 µM (≈ 139 µg/mL); Activity (ECV-304 [5]): 59%; Activity [6]: 45.8%; Vdss (Mus musculus): 46.56 mL; MRT [7]: 31.8 min; AUC [9]: 3.84 µg·h/mL; Activity (Homo sapiens): Active; clearance [10]: 1.15 mL/min; Activity (ECV-304 [11]): inactive; IC50 [13]: 0.271 mg/L (≈ 0.703 µM); Cmax [14]: 7.05 µg/mL; half-life [15]: 28.2 min; IC50 [16]: 1.75 µM |
| COc1ccc(C2=C(c3cc(OC)c(OC)c(OC)c3)C(=O)C(O)C2)cc1 (configuration not stated) | < 1 mg/L | < 1 mg/L | < 1 mg/L | < 1 mg/L | > 100 mg/L | 6.3 mg/L (≈ 17 µM) | < 1 mg/L | < 1 mg/L | < 1 mg/L | Activity (ECV-304 [1]): Dose-dependent effect; Activity (ECV-304 [2]): inactive; Activity (ECV-304 [3]): inactive; Activity (ECV-304 [5]): 54%; Activity (ECV-304 [11]): inactive |
| COc1ccc(/C=C\c2cc(OC)c(OC)c(OC)c2)cc1O [COMBRETASTATIN A4] | 5 mg/L (≈ 15.8 µM) | < 1 mg/L | < 1 mg/L | < 1 mg/L | 57 mg/L (≈ 180 µM) | 5.7 mg/L (≈ 18 µM) | < 1 mg/L | < 1 mg/L | 5 mg/L (≈ 15.8 µM) | Activity (ECV-304 [2]): inactive; Activity (ECV-304 [3]): inactive; solubility [4]: 123 µM (≈ 38.8 µg/mL); Activity (ECV-304 [5]): 41%; Vdss (Mus musculus): 80.82 mL; MRT [7]: 9 min; AUC [9]: 0.92 µg·h/mL; clearance [10]: 4.86 mL/min; Activity (ECV-304 [11]): inactive; Cmax [14]: 3.83 µg/mL; half-life [15]: 11.4 min; IC50 [16]: 0.98 µM |
| C=CCOc1cc(C2=C(c3cc(OC)c(OC)c(OC)c3)C(=O)C(O)C2)ccc1OC (configuration not stated) | > 100 mg/L | > 100 mg/L | > 100 mg/L | > 100 mg/L | > 100 mg/L | > 100 mg/L | > 100 mg/L | > 100 mg/L | > 100 mg/L |  |
| COc1ccc(C2=C(c3cc(OC)c(OC)c(OC)c3)/C(=N\O)C(O)C2)cc1OC(C)C (configuration not stated) | 69 mg/L (≈ 156 µM) | 95 mg/L (≈ 214 µM) | 98 mg/L (≈ 221 µM) | 61 mg/L (≈ 138 µM) | 81 mg/L (≈ 183 µM) | 36.8 mg/L (≈ 82.9 µM) | 75 mg/L (≈ 169 µM) | 96 mg/L (≈ 216 µM) | 40 mg/L (≈ 90.2 µM) |  |
| COc1ccc(C2=C(c3cc(OC)c(OC)c(OC)c3)C(=O)C(OC(C)=O)C2)cc1O (configuration not stated) | < 1 mg/L | 35 mg/L (≈ 81.7 µM) | 18.5 mg/L (≈ 43.2 µM) | 6 mg/L (≈ 14 µM) | > 100 mg/L | 92 mg/L (≈ 215 µM) | 6 mg/L (≈ 14 µM) | > 100 mg/L | > 100 mg/L |  |
| COc1ccc(C2=C(c3cc(OC)c(OC)c(OC)c3)/C(=N\O)C(OC(C)=O)C2)cc1Cl (configuration not stated) | < 1 mg/L | 50 mg/L (≈ 108 µM) | 10 mg/L (≈ 21.6 µM) | 37.5 mg/L (≈ 81.2 µM) | 17 mg/L (≈ 36.8 µM) | 32 mg/L (≈ 69.3 µM) | < 1 mg/L | 8 mg/L (≈ 17.3 µM) | < 1 mg/L |  |
| CC(=O)OC1C/C(=N/O)C(c2ccccc2)=C1c1ccccc1 (configuration not stated) | > 100 mg/L | 9 mg/L (≈ 29.3 µM) | 4.5 mg/L (≈ 14.6 µM) | > 100 mg/L | > 100 mg/L | 92.3 mg/L (≈ 300 µM) | > 100 mg/L | > 100 mg/L | > 100 mg/L |  |
| COc1ccc(C2=C(c3cc(OC)c(OC)c(OC)c3)C(=O)C(OC(C)=O)C2)cc1F (configuration not stated) | < 1 mg/L | 33 mg/L (≈ 76.7 µM) | 39.5 mg/L (≈ 91.8 µM) | > 100 mg/L | 16 mg/L (≈ 37.2 µM) | 59 mg/L (≈ 137 µM) | < 1 mg/L | 41 mg/L (≈ 95.3 µM) | < 1 mg/L |  |
| COc1ccc(C2=C(c3cc(OC)c(OC)c(OC)c3)/C(=N\O)C(O)C2)cc1F (configuration not stated) | < 1 mg/L | < 1 mg/L | 94 mg/L (≈ 233 µM) | > 100 mg/L | 10 mg/L (≈ 24.8 µM) | > 100 mg/L | < 1 mg/L | 43 mg/L (≈ 107 µM) | < 1 mg/L |  |
| COc1ccc(C2=C(c3cc(OC)c(OC)c(OC)c3)/C(=N\O)CC2OC(C)=O)cc1 (stereo in doubt; 22) |  |  |  |  |  |  |  |  |  | IC50 (HT-29; ht-29): 1.5 mg/L (≈ 3.51 µM); IC50 (KB; kb): 5 mg/L (≈ 11.7 µM); IC50 (MIA PaCa-2; mia paca-2): 1 mg/L (≈ 2.34 µM); IC50 ([8]; pa-1): 20 mg/L (≈ 46.8 µM); IC50 (DU-145; du-145): 20 mg/L (≈ 46.8 µM); IC50 (HEK293; hek293): 32 mg/L (≈ 74.9 µM); IC50 (L132; l132): 20 mg/L (≈ 46.8 µM); IC50 ([12]; ecv-304): 4 mg/L (≈ 9.36 µM); IC50 ([17]; hep-2): 3 mg/L (≈ 7.02 µM) |
